The format of data set [1] is in vivo, human. To be noted: for AUC after 5th dose: individual patients, steady state, plasma, AUC0-8; for average steady-state concentration (Css, avg) of formed colistin, median: six patients receiving 2 MU q8h, no loading dose. In a few lines:
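CMS was given by 1-h i.v. infusion every 8 h. Heparinized venous blood was drawn pre-dose, at end of infusion, then 30 min and 1.5, 2, 4, 6, 8 h after dose 1 and dose 5 (steady state). Plasma (200 μl) was stored at −80°C. CMS was acid-hydrolysed (5% formic acid, 30 min), and colistin A+B were quantified by UHPLC-MS/SRM against a reserpine internal standard. Values are total colistin, with outliers omitted.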

Data set [2] deals with Acinetobacter baumannii. The data set is described as follows: MIC for colistin by E-test. The class given is cell-based. Conditions: isolate of the individual patient. In a few lines:
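Organisms came from positive cultures of ICU patients with MDR Gram-negative bloodstream infection and were identified and susceptibility-tested. Colistin MIC for each patient's isolate was determined by E-test per the manufacturer's instructions.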

Data set [3] has as its system MDR Gram-negative infections. The data set is described as follows: Bacteriological profile and clinical outcome of patients on colistin monotherapy. The data set is classed as in vivo, human. To be noted: 1-2 MU i.v. every 8 h. In a few lines: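 ICU patients >12 yr with normal renal function and bloodstream infection by an MDR Gram-negative organism susceptible only to colistin. They received colistin monotherapy as CMS by 1-h i.v. infusion every 8 h, without a loading dose, for […]. Follow-up cultures were taken. Exclusions were expected survival <72 h, pregnancy, burns >20% of body surface, and cystic fibrosis.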

The conditions of data set [4]: cited from earlier work.
For data set [5] the following is noted: stored plasma samples; to be estimated within four months; ref [17]; cited from earlier work.

≈ marks a conversion by molar mass, not a printed value. Where “and” joins values, the source holds several entries; their conditions need not be identical. Equal values may be shown once. Read-outs that look alike come from different tables or passages of the source. Bridge positions count the residues as written; N and C are the ends. Square brackets hold non-standard residues; d marks the D form. Peptide text beside a SMILES is read from it. * marks the point of attachment. X1 = CC[C@H](C)CCCCC(=O)*; Dab = NCC[C@H](N)C(=O)O

In the case of `CC[C@H](C)CCCCC(=O)N[C@@H](CCN)C(=O)N[C@H](C(=O)N[C@@H](CCN)C(=O)N[C@H]1CCNC(=O)[C@H]([C@@H](C)O)NC(=O)[C@H](CCN)NC(=O)[C@H](CCN)NC(=O)[C@H](CC(C)C)NC(=O)[C@@H](CC(C)C)NC(=O)[C@H](CCN)NC1=O)[C@@H](C)O` [colistin] (X1-[Dab]T[Dab][Dab][Dab][dL]L[Dab][Dab]T; lactam 4-C), the “terminal half-life, range” value in data set [1] (2 MU i.v. every 8 h, after 1st dose) is 4.7 to 9.84 h; in data set [1] (2 MU i.v. every 8 h, after 5th dose), 2.72 to 8.5 h. Moreover, the “AUC after 5th dose” value is 5.4 mg·h/L and 8.5 mg·h/L and 3.5 mg·h/L in data set [1] (1 MU i.v. every 8 h); 15.8 mg·h/L and 6.0 mg·h/L and 4.4 mg·h/L in data set [1] (2 MU i.v. every 8 h). In addition, in data set [1] (patients of this study), the “Vd for a majority of patients” value is reported as “more than 1.0 l/kg”. The figures for the “average steady-state concentration (Css, avg) of formed colistin, median” value in data set [1] (after 1st dose) and in data set [1] (after 5th dose) were 570 ng/mL and 720 ng/mL, respectively. The MIC (commonly the lowest concentration found to suppress growth) in data set [2] stood at 0.125 µg/mL (≈ 0.107 µM). Moreover, the follow up cultures result in data set [3] (all nine patients) is listed as “sterile”. Moreover, the “patients who did not survive” value in data set [3] (nine patients) was determined as 30 per cent. The “apparent terminal t1/2” value in data set [4] (2 MU dosage regimen, ref Imberti et al [10]) was 5.9 ± 2.6 h. For the same compound, the t1/2 in data set [4] (after 2.8 MU dosage, ref Markou et al [11]) is 7.4 ± 1.7 h. For the same compound, the Vd in data set [4] (cystic fibrosis patients, single dose, ref [17]) is 0.09 (0.02) l/kg; in data set [4] (cystic fibrosis patients, steady state, ref [17]), 0.09 (0.03) l/kg; in data set [4] (other Indian study, after both the single dose and at steady state, ref [7]) it was 0.3 (0.2-0.5) l/kg; in data set [4] (other studies, ref [10]), 1.5 ± 1.1 L/kg.
Consider colistin methanesulphonate [CMS], for which the “stability in stored samples (conversion of CMS to colistin)” value in data set [5] was “unstable”.

(Values after PMC6057249 (The Indian Journal of Medical Research, 2018).)
